A selection: hits, their analogues and other compounds. The true share with any hit is near 1.4%.
PMI act hi M6P: human PMI activators, high substrate, primary screen, biochemical, fluorescence intensity, near-saturating mannose 6-phosphate. Mannose-6-phosphate isomerase (Homo sapiens), P34949. coupled PMI enzyme assay, resazurin fluorescence, 20 min; stronger effect = higher value; 1 = untreated enzyme, 0 = substrate-free blank. activation factor at 20 µM. 190,000 compounds, 0.34% hits. AID 1216, 2008;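 active = activation factor of 2 or more at 20 µM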
Target sequence (P34949 whole entry, looked up): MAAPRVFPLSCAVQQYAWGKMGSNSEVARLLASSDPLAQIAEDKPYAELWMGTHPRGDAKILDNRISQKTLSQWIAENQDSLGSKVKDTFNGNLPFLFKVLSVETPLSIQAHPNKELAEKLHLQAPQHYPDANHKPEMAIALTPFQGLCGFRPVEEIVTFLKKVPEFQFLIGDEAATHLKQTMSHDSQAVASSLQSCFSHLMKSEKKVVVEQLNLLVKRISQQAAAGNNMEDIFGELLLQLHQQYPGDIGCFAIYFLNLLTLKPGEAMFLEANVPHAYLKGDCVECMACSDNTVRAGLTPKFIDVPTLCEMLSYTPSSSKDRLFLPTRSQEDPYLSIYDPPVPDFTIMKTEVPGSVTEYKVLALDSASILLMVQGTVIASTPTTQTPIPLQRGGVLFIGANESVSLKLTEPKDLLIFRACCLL
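Material: human phosphomannose isomerase with PGI, G6PDH, diaphorase coupling enzymes / Reagent: Man-6-P substrate 1.0 mM / Dosing: single compound dose of 20 µM, 1% DMSO final / Incubation: enzyme reaction with compound 20 min at room temperature / Signal: resorufin fluorescence (Ex 544/Em 590 nm) from resazurin via diaphorase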
Diaph act CS: compounds boosting diaphorase resazurin reduction – biochemical, uHTS, resorufin fluorescence, counter-screen for diaphorase-coupled primary assays, primary screen; 190,000 compounds, 0.005% hits; AID 1229, 2008; Diaphorase/resazurin coupled assay, 16 min; stronger effect = higher value; 1 = vehicle wells, 0 = NADH-free wells; activation factor at 20 µM;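 active = diaphorase activity raised at least twofold by the compound at 20 µM; inactive = activation factor below 2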
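Material: purified diaphorase enzyme from Clostridium kluyveri; Also added: 0.114 mM NADH and 0.1 mM resazurin, final amounts; Doses: single compound dose of 20 µM, 1% DMSO final; Times: 16 min enzyme reaction, ambient temperature; Detection: resorufin fluorescence, excitation 544 nm, emission 590 nm; Measure: increased resorufin signal from activators or reducing compounds.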
Avidin fluor: green autofluorescence of compounds with avidin beads – biophysical, 488/530 nm, flow cytometry, artefact control, profiling panel; compound fluorescence 488/530 nm; stronger effect = higher value; fluorescence (KMESF) at 10 µM; 220,000 compounds, 0.38% hits; in the data active = fluorescence above about 47
p47phox inh: p47phox/p22phox peptide binding inhibitors, primary screen, biochemical, uHTS, NADPH oxidase regulatory subunit; 220,000 compounds, 0.53% hits; fluorescence polarization, 2 h; inhibition, % at 24.7 µM; AID 1274, 2008; Neutrophil cytosol factor 1 (Homo sapiens), P14598;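 active = inhibition above about 30%, limit read from the data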
PMI act: activators of human PMI, primary screen, biochemical, fluorescence intensity, near-Km mannose 6-phosphate; purified human PMI, coupled resazurin fluorescence, 20 min; stronger effect = higher value; 1 = vehicle control, 0 substrate-free wells; 190,000 compounds, 0.005% hits; activation factor at 20 µM;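 active = activation factor of 2 or more at 20 µM, relative to plate controls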
GSH fluor: compound fluorescence on glutathione beads, profiling panel, artefact control, biophysical, 488/530 nm, flow cytometry; fluorescence (KMESF) at 10 µM; 190,000 compounds, 0.25% hits; GSH beads flow cytometry, compound fluorescence 488/530 nm; stronger effect = higher value; in the data active = fluorescence above about 89;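 note: glutathione beads carrying GST-tagged Bcl family fusion proteins plus one bare bead set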
Each line names hits and unclear results; the compound was inactive in the other large screens.

COc1cccc(-c2nnc(NC(=O)c3ccc(Cl)s3)o2)c1	none
COc1ccc(S(=O)(=O)NCc2ccc(C)cc2)cc1	GSH fluor 263
CCN(CC)S(=O)(=O)c1cccc(C(=O)N[C@H](C(=O)O)C(C)C)c1	p47phox inh 91.6
CC(=O)c1c(C)[nH]c(C(=O)CSc2nc3ccccc3n2C)c1C	none
Cc1cc(=S)cc(C)n1CCCO	PMI act hi M6P 2
COC(=O)C(F)(F)Sc1c(C)[nH]c2ccccc12	Avidin fluor 143
CC(C)(O)C1=NOC(c2ccccc2)C1 (centres undefined)	Avidin fluor 200
CCOC(=O)c1c(C)n(C)c2ccc(OCC(O)CN3CCN(C)CC3)cc12 (centres undefined)	none
COc1ccc(-c2nnc(CSc3nc4ccccc4c(=O)n3CC(C)C)o2)cc1OC	p47phox inh 37
CS(=O)(=O)N1CCN(c2ccccc2F)CC1	none
COc1cc(C(=O)OCC(=O)Nc2cc(C)on2)ccc1OCc1ccccc1Cl	none
COCCn1c(C)cc(C2=NNC(=Nc3ccccc3F)SC2)c1C	none
O=C(CCn1c(=O)sc2ccccc21)NCc1ccccc1	none
O=C(Nc1ccccn1)C(=O)N1CCCCC1	GSH fluor 96
CN(CCOC(=O)c1cccc(F)c1)Cc1ccccc1	none
CCSc1oc(-c2cccs2)nc1S(=O)(=O)c1ccccc1	PMI act hi M6P 2
CC1(C)c2ccccc2N2CCC(=O)NC21/C=C/c1ccco1 (centres undefined)	none
O=C(COC(=O)CCNS(=O)(=O)c1cccc(C(F)(F)F)c1)NC(=O)NC1CCCCC1	none
O=c1[nH]c(Cc2ccccn2)nc2scc(-c3ccccc3Cl)c12	PMI act hi M6P 2.1
COc1ccc(NC(=O)CN(C)S(=O)(=O)c2cccc3cccnc23)cc1	none
O=C(c1ccc(CNc2c(N3CCCC3)c(=O)c2=O)cc1)N1CC=C(c2ccccc2)CC1	none (no result: PMI act hi M6P, Diaph act CS, PMI act, GSH fluor)
NS(=O)(=O)c1cc(C(=O)OCC(=O)NC2CC2)ccc1Cl	none
Oc1c(N=Nc2ccccn2)ccc2ccccc12	p47phox inh 62
CN(c1ccccc1C(=O)Nc1ccc(S(=O)(=O)N2CCOCC2)cc1)S(C)(=O)=O	none
N#C/C(C(=O)NCc1ccco1)=C1/SC(Cc2ccc(Cl)cc2)C(=O)N1c1ccccc1 (centres undefined)	none
O=C(Cn1cccc1C(=O)c1ccccc1)NCc1ccc2c(c1)OCO2	none
NC(=S)N/N=C/c1ccc(-c2cc(Cl)c(Cl)cc2Cl)o1	PMI act hi M6P 2
Cc1c(NC(=O)c2ccco2)cccc1-c1nc2cccnc2s1	none
CC(C)CNc1cc(Cl)c(S(=O)(=O)NCC(C)C)cc1C(=O)O	Avidin fluor 85
Cc1cc(=O)[nH]c(N=N/C(=N/Nc2ccc(O)cc2)c2ccccc2)n1	PMI act hi M6P 2.3
CCOc1cc(N2CCOCC2)c(OCC)cc1NC(=O)C(C)C	none (no result: PMI act hi M6P, Diaph act CS, PMI act, GSH fluor)
O=C(NC1CCCC1)c1ccccc1-c1ccccc1	none
CCCCCCCCCCCCCCCC(O)C(N)CO (centres undefined)	Diaph act CS 2.3, p47phox inh 84
COc1ccc2c(C)cc(=S)[nH]c2c1	PMI act hi M6P 2.5
COc1ccc(-n2c(Cc3cc(=O)[nH]c(=O)[nH]3)nnc2SCC(=O)Nc2ccccc2)cc1	p47phox inh 47
CCC(=O)NC(Nc1ccccn1)(C(=O)OC)C(F)(F)F (centres undefined)	none
O=C(CSc1ccc(Cl)cc1)Nc1ccc(NC(=O)c2ccco2)cc1	none
CCOC(=O)C(CCCCCOc1ccccc1[N+](=O)[O-])C(=O)OCC	none
COc1ccc(OCc2nnc(SC(C)C(=O)Nc3nccs3)n2-c2ccccc2)cc1 (centres undefined)	p47phox inh 36.0
CCC1(C)CC(CC(=O)O)(c2ccccc2OC)CCO1 (centres undefined)	none
Nc1nnc(SCC(=O)c2ccc3ccccc3c2)s1	p47phox inh 92.4
Cc1nc(SCC(=O)Nc2c(C)nn(C)c2C)c2cnn(-c3ccccc3)c2n1	none
CC1Cc2nc(SCC(=O)N3CCc4ccccc43)n(C)c(=O)c2S1 (centres undefined)	p47phox inh 34
CCOC(=O)NC(CC(=O)O)c1ccc(OC)c(OC)c1 (centres undefined)	p47phox inh 68, GSH fluor 259
NS(=O)(=O)c1cccnc1Nc1c(Cl)cccc1Cl	Avidin fluor 108, GSH fluor 202
CC1(C)C(=O)Nc2ccccc2N1C(=O)COC(=O)C1CCCCC1	p47phox inh 32
CCCS(=O)(=O)N1CCC(C(=O)N2CCC(Cc3ccccc3)CC2)CC1	none
CC1(C)CC2(C)OCCN2C(=S)N1 (centres undefined)	none (no result: PMI act hi M6P, Diaph act CS, PMI act, GSH fluor)
CCCCN(C(=O)CSc1nncn1-c1ccccc1OC)c1c(N)n(Cc2ccccc2)c(=O)[nH]c1=O	none
Cc1cccc(S(=O)(=O)NCCC(=O)OC(C)C(=O)NC(=O)NC2CCCCC2)c1 (centres undefined)	GSH fluor 258
CCOC(=O)C1CCCN(C(=O)c2cc(Nc3ccc(OC)cc3)nc3ccccc23)C1 (centres undefined)	Avidin fluor 51
CCN(c1ccc(N=Cc2c(O)n(Cc3ccc(OC)cc3)c(=O)c3ccccc23)cc1)C(C)C	GSH fluor 155
Cc1ccc(C)c(N2C(=O)CN=C2Nc2ccccc2Cl)c1	none
Cc1nn(Cc2ccccc2)c(C)c1NC(=O)CSc1nc(-c2ccccc2)nc2c1cnn2-c1ccccc1	p47phox inh 32
COc1ccc(N2C(=O)C(CC(=O)O)S/C2=C\C(C)=O)cc1 (centres undefined)	GSH fluor 251
O=C(COc1ccc(Br)cc1)N(Cc1ccccc1)c1ccccn1	none
N#Cc1c2nc3ccccc3nc2n2cc(NC(=O)c3ccc(F)cc3)ccc12	p47phox inh 55.0
COc1ccc(C2CC(c3ccccc3)Nc3nc(N)nn32)cc1 (centres undefined)	Avidin fluor 50
COC(=O)C(C)N1C(=O)S/C(=C\c2cc(C)n(-c3ccccn3)c2C)C1=O (centres undefined)	none
COc1ccc(N/N=C(/N=Nc2nc(C)cc(=O)[nH]2)c2ccccc2)cc1	PMI act hi M6P 2.3
